Assay [1] can be described thus: Induction of phagocytosis in Wistar rat microglia assessed as uptake of microspheres at 100 uM after 20 mins by FACS. The format is functional. An outline of the steps:
(§1)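 Rat primary cultured microglia incubated with agonist for 20 min, with UDP tested at 5–1,000 μM, in the presence of fluorescent latex microspheres. Bead uptake is quantified by FACS, and results are expressed relative to uptake with 100 μM UDP alone. Values are means ± s.e.m. of about three or four experiments.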
For orientation: In flow cytometry, cells or beads pass a laser one at a time.

Assay [2] concerns Rattus norvegicus. Nature of the assay: Increase in P2Y6 receptor protein expression in Wistar rat brain at 10 mg/kg, ip after 72 hrs by Western blotting. On the set-up: dose 10 mg/kg. It counts as functional, organism-based. In outline: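 Rats given 10 mg kg⁻¹ i.p. (saline-injected controls); brains removed 72 h later and hippocampal P2Y₆ receptor protein quantified by western blot; 8 control and 7 treated experiments.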
(In general: In western blotting, separated proteins are transferred to a membrane and probed.)

Assay [3] has as its system Hippocampus. As to the kind of experiment: Induction of neuronal loss in Wistar rat hippocampal CA1 region assessed as increase in number of microglia by immunohistochemical analysis. It counts as functional, tissue-based. In outline:
(§2)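 Rats given 10 mg kg⁻¹ i.p.; 72 h later hippocampal sections double-stained with anti-NeuN (neurons) and anti-Iba1 (microglia) to assess CA1 and CA3 neuronal loss and microglial number.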

Assay [4] deals with Hippocampus. Nature of the assay: Induction of neuronal loss in Wistar rat hippocampal CA3 region assessed as increase in number of microglia by immunohistochemical analysis. It counts as functional, tissue-based. An outline of the steps: as §2
Assay [5] has as its system Microglia. As to the kind of experiment: Increase in P2Y6 receptor protein expression in Wistar rat microglia. It counts as functional, cell-based. An outline of the steps: (§3)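 Rats given 10 mg kg⁻¹ i.p.; brain sections immunostained for P2Y₆ receptor and co-stained for microglia (OX42), astrocytes (GFAP) or neurons (NeuN) to assess colocalization.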
For assay [6], the system named is Astrocyte. As to the kind of experiment: Increase in P2Y6 receptor protein expression in Wistar rat astrocytes. It counts as functional, cell-based. In outline:
as §3

Assay [7] relates to Neuron. Nature of the assay: Increase in P2Y6 receptor protein expression in Wistar rat neurons. The format is functional, cell-based. An outline of the steps: as §3
Assay [8] has as its system Hippocampus. As to the kind of experiment: Upregulation of P2Y6 receptor mRNA signals in Wistar rat hippocampal CA3 region assessed as increase in number of microglia by in situ hybridization after 3 days. The format is functional, tissue-based. In outline: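 Rats given 10 mg kg⁻¹ i.p.; 3 days later hippocampal sections probed by in situ hybridization with P2Y₆ antisense RNA probe, then stained with anti-Iba1 to identify microglia bearing receptor mRNA in CA3.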

In assay [9] the test system is Microglia. As to the kind of experiment: Increase in phagocytosis in Wistar rat microglia assessed as uptake of microspheres by FACS. The format is functional, cell-based. In outline:
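Cultured primary rat microglia incubated 20 min with fluorescent latex beads plus agonist (5–1,000 μM); bead uptake quantified by flow cytometry; three experiments.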

Assay [10] deals with Microglia. Nature of the assay: Reversal of increase drug-induced phagocytosis in Wistar rat microglia assessed as uptake of microspheres by FACS in presence of MRS2578. It counts as functional, cell-based. In outline:
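Microglia incubated 20 min with supernatant from hippocampal neurons treated ±100 μM kainate for 1 h, with or without 1 μM antagonist; fluorescent latex bead uptake measured by flow cytometry; at least four independent experiments.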

Assay [11] concerns Neuron. As to the kind of experiment: Increase in UTP level in Wistar rat hippocampal neuron at 10 mg/kg, ip by microdialysis. The format is functional, organism-based. On the set-up: dose 10 mg/kg. The conditions noted are these: Hippocampus, TDE = time-dependent effect.
Assay [12] relates to Neuron. As to the kind of experiment: Induction of neuronal loss in Wistar rat neurons at 10 mg/kg, ip after 2-3 days. It counts as functional, organism-based. Set-up: dose 10 mg/kg.
Assay [13] concerns Hippocampus. Nature of the assay: Induction of phagocytosis in Wistar rat hippocampal CA3 region assessed as increase in number of microglia at 10 mg/kg, ip. Set-up: dose 10 mg/kg. The format is functional, organism-based. An outline of the steps: (§4)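 Rats given 10 mg kg⁻¹ i.p.; fluorescent microspheres injected into hippocampal CA3, antagonist injected into CA3 (antisense/mismatch oligonucleotide into third ventricle); microspheres taken up or attached by anti-Iba1-stained microglia counted by confocal microscopy; ANOVA with Scheffe test.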

The test system of assay [14] is Hippocampus. Nature of the assay: Reversal of drug-induced phagocytosis in Wistar rat hippocampal CA3 region assessed as increase in number of microglia at 10 mg/kg, ip in presence of MRS2578. It counts as functional, organism-based. Set-up: dose 10 mg/kg. An outline of the steps: as §4
Assay [15] deals with Neuron. As to the kind of experiment: Increase in UTP level in Wistar rat hippocampal neuron at 100 uM after 1 hr by HPLC in presence of ARL67156.
In assay [16] the target is P2Y purinoceptor 6 (Rattus norvegicus) (UniProt Q63371). Nature of the assay: Effect on P2Y6 receptor-mediated cell motility in Wistar rat microglia assessed as formation of lamellipodia-like membrane ruffles at 10 uM after 5 mins. In outline:
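Cultured primary rat microglia stimulated 5 min with agonist, then fixed, permeabilized and phalloidin-stained; lamellipodia-like membrane ruffles scored by microscopy.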

Assay [17] has the same target. Nature of the assay: Effect on P2Y6 receptor-mediated cell motility in Wistar rat microglia at 100 uM by chemotaxis assay. In outline: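 Chemotaxis of cultured primary rat microglia toward agonist (100 μM) assessed in a Dunn chemotaxis chamber.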
Assay [18] has the same target. Nature of the assay: Activity at P2Y6 receptor in Wistar rat microglia assessed as inhibition of intracellular calcium concentration at 100 uM after 600 secs by ratiometric fura-2 fluorescence method in presence of xestospongin C. The format is functional, cell-based. An outline of the steps:
(§5)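 Cultured rat primary microglia. Intracellular Ca2+ measured as the change in the 340/380 nm Fura-2 fluorescence ratio after stimulation with 100 μM UDP, alone or with inhibitors. The maximal UDP-alone response is the control, and responses are expressed as percent of control. Values are means ± s.e.m. of 24–36 cells from at least three independent experiments.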
Background: Calcium assays in cells follow changes in intracellular calcium, usually with a dye or a luminescent sensor.

Assay [19] shares this target. Nature of the assay: Activity at P2Y6 receptor in Wistar rat microglia assessed as inhibition of intracellular calcium concentration at 100 uM by ratiometric fura-2 fluorescence method in presence of reactive blue 2. The format is functional, cell-based. In outline: as §5
Assay [20] has the same target. Nature of the assay: Activity at P2Y6 receptor in Wistar rat microglia assessed as inhibition of intracellular calcium concentration at 100 uM in presence of suramin by ratiometric fura-2 fluorescence method. The format is functional, cell-based. An outline of the steps:
as §5

The target is the same in assay [21]. Nature of the assay: Activity at P2Y6 receptor in Wistar rat microglia assessed as inhibition of intracellular calcium concentration at 100 uM by ratiometric fura-2 fluorescence method in presence of MRS2578. It counts as functional, cell-based. In outline:
as §5

The target is the same in assay [22]. Nature of the assay: Effect on P2Y6 receptor-mediated cell motility in Wistar rat microglia assessed as formation of lamellipodia-like membrane ruffles at 100 uM after 5 mins. An outline of the steps:
(§6)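 Rat primary cultured microglia stimulated for 5 min with 100 μM UDP or 10 μM ATP, then fixed, permeabilized and stained with phalloidin. Membrane ruffles and other actin structures are assessed by microscopy.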

In assay [23] the test system is Microglia. Nature of the assay: Effect on formation of F-actin aggregation in Wistar rat microglia at 100 uM after 5 mins. The format is functional, cell-based. An outline of the steps:
as §6

The subject of assay [24] is Microglia. As to the kind of experiment: Effect on formation of filopodia-like protrusions in Wistar rat microglia at 100 uM after 5 mins. The format is functional, cell-based. In outline: as §6
Assay [25] deals with Microglia. As to the kind of experiment: Effect on formation of phagosome-like vacuoles in Wistar rat microglia at 100 uM after 5 mins. It counts as functional, cell-based. In outline:
as §6

Assay [26] has as its system Microglia. As to the kind of experiment: Effect on formation of phagocytotic cup in Wistar rat microglia at 100 uM after 5 mins. The format is functional, cell-based. In outline:
as §6

For assay [27], the system named is Microglia. Nature of the assay: Induction of phagocytosis in Wistar rat microglia assessed as uptake of microspheres after 20 mins by FACS. It counts as functional, cell-based. An outline of the steps: as §1
Assay [28] has as its system Microglia. Nature of the assay: Reversal of drug-induced of phagocytosis in Wistar rat microglia at 100 uM in presence of reactive blue 2. The format is functional. An outline of the steps: (§7)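 Rat primary cultured microglia stimulated with 100 μM UDP, with or without reactive blue 2 (30–100 μM), suramin (300 μM), MRS2578 (0.01–3 μM), thapsigargin (1 μM), staurosporine (5 μM) or U73122 (10 μM). Uptake of fluorescent latex microspheres during the 20-min incubation is quantified by FACS. Values are means ± s.e.m.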

Assay [29] relates to Microglia. As to the kind of experiment: Reversal of drug-induced of phagocytosis in Wistar rat microglia at 100 uM in presence of suramin. It counts as functional. In outline:
as §7

Assay [30] has as its system Microglia. As to the kind of experiment: Reversal of drug-induced phagocytosis in Wistar rat microglia at 100 uM in presence of MRS2578. It counts as functional. An outline of the steps: as §7
The target in assay [31] is T1, Cysteinyl leukotriene receptor 1 (Rattus norvegicus) (UniProt Q924T8).
T1 sequence (whole entry): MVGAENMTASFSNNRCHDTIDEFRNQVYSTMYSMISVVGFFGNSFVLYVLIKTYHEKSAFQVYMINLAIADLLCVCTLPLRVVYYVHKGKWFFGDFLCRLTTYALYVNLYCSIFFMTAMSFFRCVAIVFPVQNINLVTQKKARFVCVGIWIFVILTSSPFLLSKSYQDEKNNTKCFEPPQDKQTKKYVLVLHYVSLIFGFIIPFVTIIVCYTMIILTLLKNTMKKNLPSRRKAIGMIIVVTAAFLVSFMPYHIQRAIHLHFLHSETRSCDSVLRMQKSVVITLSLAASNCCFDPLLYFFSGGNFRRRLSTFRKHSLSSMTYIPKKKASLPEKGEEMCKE
Nature of the assay: Agonist activity at CysLT1 receptor in Wistar rat microglia assessed as increase in intracellular calcium concentration at 30 uM by ratiometric fura-2 fluorescence method. The format is functional, cell-based.

Assay [32] relates to Microglia. As to the kind of experiment: Reversal of drug-induced phagocytosis in Wistar rat microglia at 100 uM in presence of U73122. The format is functional, cell-based. An outline of the steps:
as §7

Assay [33] relates to Microglia. Nature of the assay: Reversal of drug-induced phagocytosis in Wistar rat microglia at 100 uM in presence of thapsigargin. The format is functional, cell-based. In outline:
as §7

The test system of assay [34] is Microglia. As to the kind of experiment: Reversal of drug-induced phagocytosis in Wistar rat microglia at 100 uM in presence of staurosporine. The format is functional, cell-based. In outline:
as §7

In assay [35] the target is P2Y purinoceptor 6 (Rattus norvegicus) (UniProt Q63371). As to the kind of experiment: Agonist activity at P2Y6 receptor in Wistar rat microglia assessed as increase in intracellular calcium concentration by ratiometric fura-2 fluorescence method. The format is functional, cell-based. In outline: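 Rat primary cultured microglia loaded with Fura-2. The rise in [Ca2+]i is read as the change in the 340/380 nm fluorescence ratio. UDP is applied over a concentration range, and the fraction of responding cells is also scored.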

The target is the same in assay [36]. Nature of the assay: Activity at P2Y6 receptor in Wistar rat microglia assessed as inhibition of intracellular calcium concentration at 100 uM after 300 secs by ratiometric fura-2 fluorescence method in presence of U73122. It counts as functional, cell-based. In outline:
as §5

For assay [37] the target is unchanged. As to the kind of experiment: Activity at P2Y6 receptor in Wistar rat microglia assessed as inhibition of intracellular calcium concentration at 100 uM after 600 secs by ratiometric fura-2 fluorescence method in presence of thapsigargin. The format is functional, cell-based. In outline: as §5

Activity calls are given as the source filed them. The calls are words filed in the database; no cut-off is given here.

Chain of P2Y purinoceptor 6 (Rattus norvegicus) (Q63371 whole entry): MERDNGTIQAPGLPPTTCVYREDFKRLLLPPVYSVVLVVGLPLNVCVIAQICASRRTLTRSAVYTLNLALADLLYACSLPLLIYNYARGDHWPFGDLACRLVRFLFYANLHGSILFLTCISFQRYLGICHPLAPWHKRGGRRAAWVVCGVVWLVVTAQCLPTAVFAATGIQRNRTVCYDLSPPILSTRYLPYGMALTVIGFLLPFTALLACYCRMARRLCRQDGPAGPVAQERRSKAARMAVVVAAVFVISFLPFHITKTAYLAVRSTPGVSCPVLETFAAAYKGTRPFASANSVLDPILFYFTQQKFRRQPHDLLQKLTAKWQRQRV

With `Nc1ncnc2c1ncn2[C@@H]1O[C@H](COP(=O)(O)OP(=O)(O)O)[C@@H](O)[C@H]1O` [ADENOSINE DIPHOSPHATE], the Activity in [1] stood at 0.3%.

As to `Nc1nc2c(ncn2[C@@H]2O[C@H](COP(=O)(O)OP(=O)(O)O)[C@@H](O)[C@H]2O)c(=O)[nH]1`, the Activity in [1] is reported as 49.7%.

As for `C=C(C)[C@H]1CN[C@H](C(=O)O)[C@H]1CC(=O)O` [KAINIC ACID], the outcome in [2], in assay [3], in assay [4], in [5], in assay [8] and in [9] was Active. The outcome in assay [10], in [12], in assay [13] and in assay [14] was Active. The outcome in assay [6] and in assay [7] was inactive. The Activity result in [11] is “tde”; in [15], 10.5 µM.

Turning to `Nc1ncnc2c1ncn2[C@@H]1O[C@H](COP(=O)(O)OP(=O)(O)OP(=O)(O)O)[C@@H](O)[C@H]1O`, the outcome in assay [16] and in [17] was Active.

`O=c1ccn([C@@H]2O[C@H](COP(=O)(O)OP(=O)(O)O)[C@@H](O)[C@H]2O)c(=O)[nH]1`: the result in assay [18], in assay [19], in [20], in assay [21], in assay [23] and in assay [24] was Active. Further, the result in assay [25], in assay [26], in assay [28], in assay [29], in assay [30] and in assay [31] was Active. For the same compound, the result in assay [32], in assay [33], in assay [34], in assay [36] and in assay [37] was Active. Moreover, the outcome in assay [22] and in [17] was inactive. Besides, the Activity entry in assay [27] and in assay [35] was “Dose-dependent effect” throughout.

Values taken from ChEMBL document CHEMBL1147977, “UDP acting at P2Y6 receptors is a mediator of microglial phagocytosis” (2007).
